Key:
[1] = Compound evaluated in vitro for the dose required to kill 50% of chinese hamster cells measured by colony formation […]; format: functional; conditions: Cricetulus griseus, read-out: ED50 (the source's name)
Outline: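 Chinese hamster V-79 cells, about 200 per dish, attached 2 h in MEM + 15% fetal calf serum. Exposed to a range of drug concentrations for 2 h at 37 °C, in air or hypoxia (95% N2/5% CO2 purge, 90 min). Drug then replaced by fresh medium, 6-day incubation, colonies stained with methylene blue and counted. ED50 read from concentration vs. percent survival graphs.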

[2] = Evaluated for sensitizer enhancement ratio determined by dividing the D0 value from the control radiation survival curve by the […] from the radiation survival curve in the presence at a concentration of 0.05 mM.; format: functional
Outline: (§1)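 Hypoxic asynchronous V-79 monolayers in sealed containers (95% N2/5% CO2 purge) with drug present. Irradiated at room temperature by linear accelerator, 180 rad/min, 400–2400 rad, for full survival curves by colony formation. SER is the D0 of hypoxic control cells divided by the D0 of hypoxic drug-treated cells. Drug given at maximum nontoxic 2-h concentration, up to 1 mM.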

[3] = Compound evaluated for the partition coefficient (PC); format: physicochemical; conditions: octanol/water
Outline: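 Octanol/phosphate buffer (0.1 M, pH 7.4) partition, equal volumes, stirred 1 h at room temperature. Nitroimidazole concentration in each phase measured spectrophotometrically.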

[4] = Evaluated for sensitizer enhancement ratio determined by dividing the D0 value from the control radiation survival curve by the […] from the radiation survival curve in the presence at a concentration of 1.0 mM.; format: functional
Outline: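 V-79 Chinese hamster asynchronous monolayers in MEM with 15% fetal calf serum. Cells made hypoxic in sealed containers purged with 95% N2/5% CO2 for 90 min, drug exposure 2 h. Irradiated at room temperature by linear accelerator at 180 rad/min, 400–2400 rad. Colonies counted after 6 days at 37 °C. SER = D0 of hypoxic controls / D0 of hypoxic drug-treated cells.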

[5] = Evaluated for sensitizer enhancement ratio determined by dividing the D0 value from the control radiation survival curve by the […] from the radiation survival curve in the presence at a concentration of 0.1 mM.; format: functional; outline: as §1
[6] = Evaluated for sensitizer enhancement ratio determined by dividing the D0 value from the control radiation survival curve by the […] from the radiation survival curve in the presence at a concentration of 0.25 mM.; format: functional; outline: as §1
[7] = Evaluated for sensitizer enhancement ratio determined by dividing the D0 value from the control radiation survival curve by the […] from the radiation survival curve in the presence at a concentration of 0.5 mM.; format: functional; outline: as §1
[8] = Evaluated for sensitizer enhancement ratio determined by dividing the D0 value from the control radiation survival curve by the […] from the radiation survival curve in the presence at a concentration of 1.0 mM.
[9] = Evaluated for sensitizer enhancement ratio determined by dividing the D0 value from the control radiation survival curve by the […] from the radiation survival curve in the presence at a concentration of 0.025 mM.; format: functional; outline: as §1

Row | PC [3] | Compound | EC50 [1] [µM] | Ratio [5] | also measured
1 | 2.6 | COCC(O)Cn1cnc([N+](=O)[O-])c1I (stereo not given) | 170 | 1.6 | 
2 | 2.9 | O=C(Cn1cnc([N+](=O)[O-])c1I)NCc1cccnc1 | 650 |  | Ratio [6]: 1.5
3 | 19.4 | Cn1cnc(I)c1[N+](=O)[O-] | 820 |  | Ratio [7]: 2.4
4 | 0.04 | O=C(Cn1cnc([N+](=O)[O-])c1I)NCc1ccc[n+]([O-])c1 | > 1000 |  | Ratio [8]: 1.2
5 | 3.7 | CCOC(=O)Cn1cnc([N+](=O)[O-])c1I | 60 |  | Ratio [9]: 1.7
6 | 7.8 | COCC(O)Cn1cnc(I)c1[N+](=O)[O-] (stereo not given) | 480 | 1.4 | 

Second part, the molecule before the results:

Row | Compound | PC [3] | EC50 [1] [µM] | Ratio [5] | also measured
7 | Cn1cnc([N+](=O)[O-])c1I | 10.1 | 140 |  | Ratio [2]: 2.5
8 | O=[N+]([O-])c1[nH]cnc1I | 1.9 | > 1000 |  | Ratio [4]: 1.1
9 | O=C(Cn1cnc(I)c1[N+](=O)[O-])NCc1cccnc1 | 7.6 | 180 | 1.7 | 
10 | CCOC(=O)Cn1cnc(I)c1[N+](=O)[O-] | 8.6 | 180 | 1.8 | 
